According to ChEMBL document CHEMBL1255410, “Activity of the investigational fluoroquinolone finafloxacin against ciprofloxacin-sensitive and -resistant Acinetobacter baumannii isolates” (2010):
Values after ≈ are worked out from the molar mass of the structure shown.

How the values were obtained:
Type in all cases: functional
Acinetobacter baumannii [1] = assay: Antimicrobial activity against Acinetobacter baumannii isolate 25 harboring GyrA Ser83-Leu mutation at pH 5.8
In short: (§1)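 MIC by agar dilution on Mueller-Hinton agar acidified to pH 5.8 with HCl before antibiotic-containing plates were poured. Agar pH was rechecked once the agar had solidified. Isolates had characterized gyrA/parC genes. Plates for both drugs were made the same day from fresh media, and MICs were read in parallel with the standard-pH set.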

Acinetobacter baumannii [2] = assay: Antimicrobial activity against Acinetobacter baumannii isolate 18 at pH 7.2
In short: (§2)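 MIC by agar dilution on Mueller-Hinton agar under standard conditions (pH 7.2), against isolates with characterized gyrA/parC genes. Agar pH was checked after solidifying. Plates for both drugs were prepared the same day from freshly made media, and MICs were determined simultaneously with the pH 5.8 set.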

Acinetobacter baumannii [3] = assay: Antimicrobial activity against Acinetobacter baumannii isolate 19 harboring GyrA Ser83-Leu mutation at pH 5.8; in short: as §1
Acinetobacter baumannii [4] = assay: Antimicrobial activity against Acinetobacter baumannii isolate 18 at pH 5.8; in short: as §1
Acinetobacter baumannii [5] = assay: Antimicrobial activity against Acinetobacter baumannii isolate 53 harboring GyrA Ser83-Leu and ParC Ser80-Leu mutation at pH 7.2
In short: (§3)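 Agar dilution MIC on Mueller-Hinton agar. For the acidic condition, HCl was added to bring the agar to pH 5.8 before pouring the antibiotic plates, and the pH was checked after the agar set. The standard condition was pH 7.2. Both drugs' plates were made the same day from fresh medium, and MICs were read at the same time.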

Acinetobacter baumannii [6] = assay: Antimicrobial activity against Acinetobacter baumannii isolate 4 at pH 7.2; in short: as §3
Acinetobacter baumannii [7] = assay: Antimicrobial activity against Acinetobacter baumannii isolate 5 at pH 5.8; in short: as §3
Acinetobacter baumannii [8] = assay: Antimicrobial activity against Acinetobacter baumannii isolate 58 harboring GyrA Ser83-Leu and ParC Ser80-Leu mutation at pH 5.8
In short: (§4)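 Agar dilution MIC on Mueller-Hinton agar acidified to pH 5.8 with HCl before the antibiotic-containing plates were poured. Agar pH was checked after solidifying. Plates were made the same day from fresh medium. Both fluoroquinolones were tested simultaneously against A. baumannii isolates with characterized gyrA/parC genes. MICs are in μg/ml.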

Acinetobacter baumannii [9] = assay: Antimicrobial activity against Acinetobacter baumannii isolate 50 harboring GyrA Ser83-Leu and ParC Ser80-Leu mutation at pH 5.8; in short: as §3
Acinetobacter baumannii [10] = assay: Antimicrobial activity against Acinetobacter baumannii isolate 38 harboring GyrA Ser83-Leu mutation at pH 7.2; in short: as §3
Acinetobacter baumannii [11] = assay: Antimicrobial activity against Acinetobacter baumannii isolate 40 harboring GyrA Ser83-Leu mutation at pH 5.8; in short: as §3
Acinetobacter baumannii [12] = assay: Antimicrobial activity against Acinetobacter baumannii isolate 37 harboring GyrA Ser83-Leu mutation at pH 5.8; in short: as §3
Acinetobacter baumannii [13] = assay: Antimicrobial activity against Acinetobacter baumannii isolate 30 harboring GyrA Ser83-Leu mutation at pH 5.8; in short: as §1
Acinetobacter baumannii [14] = assay: Antimicrobial activity against Acinetobacter baumannii isolate 13 at pH 7.2; in short: as §2
Acinetobacter baumannii [15] = assay: Antimicrobial activity against Acinetobacter baumannii isolate 12 at pH 5.8; in short: as §1
Acinetobacter baumannii [16] = assay: Antimicrobial activity against Acinetobacter baumannii isolate 39 harboring GyrA Ser83-Leu mutation at pH 5.8; in short: as §3
Acinetobacter baumannii [17] = assay: Antimicrobial activity against Acinetobacter baumannii isolate 64 harboring GyrA Ser83-Leu and ParC Ser80-Leu mutation at pH 7.2
In short: (§5)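 Agar dilution MIC on Mueller-Hinton agar under standard conditions (pH 7.2). Antibiotic-containing plates were made the same day from freshly prepared medium. Agar pH was checked after solidifying. Both fluoroquinolones were tested simultaneously against A. baumannii isolates with characterized gyrA/parC genes. MICs are in μg/ml.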

Acinetobacter baumannii [18] = assay: Antimicrobial activity against Acinetobacter baumannii isolate 10 at pH 7.2; in short: as §2
Acinetobacter baumannii [19] = assay: Antimicrobial activity against Acinetobacter baumannii isolate 8 at pH 5.8; in short: as §4
Acinetobacter baumannii [20] = assay: Antimicrobial activity against Acinetobacter baumannii isolate 60 harboring GyrA Ser83-Leu and ParC Ser80-Leu mutation at pH 7.2; in short: as §5
Acinetobacter baumannii [21] = assay: Antimicrobial activity against Acinetobacter baumannii isolate 2 at pH 7.2; in short: as §2
Acinetobacter baumannii [22] = assay: Antimicrobial activity against Acinetobacter baumannii isolate 65 harboring GyrA Ser83-Leu and ParC Ser80-Leu mutation at pH 5.8; in short: as §4
Acinetobacter baumannii [23] = assay: Antimicrobial activity against Acinetobacter baumannii isolate 33 harboring GyrA Ser83-Leu mutation at pH 5.8; in short: as §3
Acinetobacter baumannii [24] = assay: Antimicrobial activity against Acinetobacter baumannii isolate 2 at pH 5.8; in short: as §1
Acinetobacter baumannii [25] = assay: Antimicrobial activity against Acinetobacter baumannii isolate 13 at pH 5.8; in short: as §1
Acinetobacter baumannii [26] = assay: Antimicrobial activity against Acinetobacter baumannii isolate 66 harboring GyrA Ser83-Leu mutation at pH 7.2; in short: as §5
Acinetobacter baumannii [27] = assay: Antimicrobial activity against Acinetobacter baumannii isolate 48 harboring GyrA Ser83-Leu and ParC Ser80-Leu mutation at pH 7.2; in short: as §3
Acinetobacter baumannii [28] = assay: Antimicrobial activity against Acinetobacter baumannii isolate 6 at pH 5.8; in short: as §4
Acinetobacter baumannii [29] = assay: Antimicrobial activity against Acinetobacter baumannii isolate 14 at pH 7.2; in short: as §2
Acinetobacter baumannii [30] = assay: Antimicrobial activity against Acinetobacter baumannii isolate 46 harboring GyrA Ser83-Leu and ParC Ser80-Leu mutation at pH 5.8; in short: as §3
Acinetobacter baumannii [31] = assay: Antimicrobial activity against Acinetobacter baumannii isolate 38 harboring GyrA Ser83-Leu mutation at pH 5.8; in short: as §3
Acinetobacter baumannii [32] = assay: Antimicrobial activity against Acinetobacter baumannii isolate 17 at pH 5.8; in short: as §1
Acinetobacter baumannii [33] = assay: Antimicrobial activity against Acinetobacter baumannii isolate 12 at pH 7.2; in short: as §2
Acinetobacter baumannii [34] = assay: Antimicrobial activity against Acinetobacter baumannii isolate 34 harboring GyrA Ser83-Leu mutation at pH 5.8; in short: as §3
Acinetobacter baumannii [35] = assay: Antimicrobial activity against Acinetobacter baumannii isolate 33 harboring GyrA Ser83-Leu mutation at pH 7.2; in short: as §3
Acinetobacter baumannii [36] = assay: Antimicrobial activity against Acinetobacter baumannii isolate 6 at pH 7.2; in short: as §5
Acinetobacter baumannii [37] = assay: Antimicrobial activity against Acinetobacter baumannii isolate 24 harboring GyrA Ser83-Leu mutation at pH 7.2; in short: as §2
Acinetobacter baumannii [38] = assay: Antimicrobial activity against Acinetobacter baumannii isolate 27 harboring GyrA Ser83-Leu mutation at pH 5.8; in short: as §1
Acinetobacter baumannii [39] = assay: Antimicrobial activity against Acinetobacter baumannii isolate 22 harboring GyrA Ser83-Leu mutation at pH 5.8; in short: as §1
Acinetobacter baumannii [40] = assay: Antimicrobial activity against Acinetobacter baumannii isolate 57 harboring GyrA Ser83-Leu and ParC Ser80-Phe mutation at pH 7.2; in short: as §5
Acinetobacter baumannii [41] = assay: Antimicrobial activity against Acinetobacter baumannii isolate 31 harboring GyrA Ser83-Leu mutation at pH 7.2; in short: as §2
Acinetobacter baumannii [42] = assay: Antimicrobial activity against Acinetobacter baumannii isolate 22 harboring GyrA Ser83-Leu mutation at pH 7.2; in short: as §2
Acinetobacter baumannii [43] = assay: Antimicrobial activity against Acinetobacter baumannii isolate 16 at pH 7.2; in short: as §2
Acinetobacter baumannii [44] = assay: Antimicrobial activity against Acinetobacter baumannii isolate 50 harboring GyrA Ser83-Leu and ParC Ser80-Leu mutation at pH 7.2; in short: as §3

`N#Cc1c(N2C[C@@H]3NCCO[C@H]3C2)c(F)cc2c(=O)c(C(=O)O)cn(C3CC3)c12` [FINAFLOXACIN] showed an MIC (Acinetobacter baumannii [1]) of 2 µg/mL (≈ 5.02 µM), an MIC (Acinetobacter baumannii [2]) of 1 µg/mL (≈ 2.51 µM) and an MIC (Acinetobacter baumannii [3]) of 0.12 µg/mL (≈ 0.301 µM). It also gave an MIC (Acinetobacter baumannii [4]) of 0.12 µg/mL (≈ 0.301 µM), an MIC (Acinetobacter baumannii [5]) of 32 µg/mL (≈ 80.3 µM) and an MIC (Acinetobacter baumannii [6]) of 0.25 µg/mL (≈ 0.628 µM). It also gave an MIC (Acinetobacter baumannii [7]) of 0.06 µg/mL (≈ 0.151 µM), an MIC (Acinetobacter baumannii [8]) of 4 µg/mL (≈ 10 µM) and an MIC (Acinetobacter baumannii [9]) of 4 µg/mL (≈ 10 µM). For the same compound, the MIC (Acinetobacter baumannii [10]) was 16 µg/mL (≈ 40.2 µM), the MIC (Acinetobacter baumannii [11]) was 2 µg/mL (≈ 5.02 µM) and the MIC (Acinetobacter baumannii [12]) was 2 µg/mL (≈ 5.02 µM). The MIC (Acinetobacter baumannii [13]) was 0.5 µg/mL (≈ 1.26 µM), the MIC (Acinetobacter baumannii [14]) was 1 µg/mL (≈ 2.51 µM) and the MIC (Acinetobacter baumannii [15]) was 0.12 µg/mL (≈ 0.301 µM). For the same compound, the MIC (Acinetobacter baumannii [16]) was 2 µg/mL (≈ 5.02 µM), the MIC (Acinetobacter baumannii [17]) was 64 µg/mL (≈ 161 µM) and the MIC (Acinetobacter baumannii [18]) was 0.25 µg/mL (≈ 0.628 µM). The MIC (Acinetobacter baumannii [19]) was 0.12 µg/mL (≈ 0.301 µM), the MIC (Acinetobacter baumannii [20]) was 64 µg/mL (≈ 161 µM) and the MIC (Acinetobacter baumannii [21]) was 0.5 µg/mL (≈ 1.26 µM). For the same compound, the MIC (Acinetobacter baumannii [22]) was 8 µg/mL (≈ 20.1 µM), the MIC (Acinetobacter baumannii [23]) was 1 µg/mL (≈ 2.51 µM) and the MIC (Acinetobacter baumannii [24]) was 0.12 µg/mL (≈ 0.301 µM). It also gave an MIC (Acinetobacter baumannii [25]) of 0.12 µg/mL (≈ 0.301 µM), an MIC (Acinetobacter baumannii [26]) of 16 µg/mL (≈ 40.2 µM) and an MIC (Acinetobacter baumannii [27]) of 16 µg/mL (≈ 40.2 µM). For the same compound, the MIC (Acinetobacter baumannii [28]) was 0.06 µg/mL (≈ 0.151 µM), the MIC (Acinetobacter baumannii [29]) was 1 µg/mL (≈ 2.51 µM) and the MIC (Acinetobacter baumannii [30]) was 2 µg/mL (≈ 5.02 µM). It also gave an MIC (Acinetobacter baumannii [31]) of 2 µg/mL (≈ 5.02 µM), an MIC (Acinetobacter baumannii [32]) of 0.12 µg/mL (≈ 0.301 µM) and an MIC (Acinetobacter baumannii [33]) of 1 µg/mL (≈ 2.51 µM). For the same compound, the MIC (Acinetobacter baumannii [34]) was 2 µg/mL (≈ 5.02 µM), the MIC (Acinetobacter baumannii [35]) was 16 µg/mL (≈ 40.2 µM) and the MIC (Acinetobacter baumannii [36]) was 0.25 µg/mL (≈ 0.628 µM). The MIC (Acinetobacter baumannii [37]) was 16 µg/mL (≈ 40.2 µM), the MIC (Acinetobacter baumannii [38]) was 1 µg/mL (≈ 2.51 µM) and the MIC (Acinetobacter baumannii [39]) was 1 µg/mL (≈ 2.51 µM). It also gave an MIC (Acinetobacter baumannii [40]) of 32 µg/mL (≈ 80.3 µM), an MIC (Acinetobacter baumannii [41]) of 16 µg/mL (≈ 40.2 µM) and an MIC (Acinetobacter baumannii [42]) of 8 µg/mL (≈ 20.1 µM). It also gave an MIC (Acinetobacter baumannii [43]) of 1 µg/mL (≈ 2.51 µM) and an MIC (Acinetobacter baumannii [44]) of 16 µg/mL (≈ 40.2 µM).
